Experimental data from ChEMBL document CHEMBL3600302, “A Ligand-Based Drug Design. Discovery of 4-Trifluoromethyl-7,8-pyranocoumarin as a Selective Inhibitor of Human Cytochrome P450 1A2” (J Med Chem, 2015).

What was measured:
Cytochrome P450 1A1 [1] = target: T1, Cytochrome P450 1A1 (Homo sapiens, UniProt P04798); test: Inhibition of human microsomal CYP1A1-dependent ethoxyresorufin-O-deethylase activity by spectrofluorimetric analysis in presence of NADPH regenerating solution
T1 sequence (P04798 whole entry): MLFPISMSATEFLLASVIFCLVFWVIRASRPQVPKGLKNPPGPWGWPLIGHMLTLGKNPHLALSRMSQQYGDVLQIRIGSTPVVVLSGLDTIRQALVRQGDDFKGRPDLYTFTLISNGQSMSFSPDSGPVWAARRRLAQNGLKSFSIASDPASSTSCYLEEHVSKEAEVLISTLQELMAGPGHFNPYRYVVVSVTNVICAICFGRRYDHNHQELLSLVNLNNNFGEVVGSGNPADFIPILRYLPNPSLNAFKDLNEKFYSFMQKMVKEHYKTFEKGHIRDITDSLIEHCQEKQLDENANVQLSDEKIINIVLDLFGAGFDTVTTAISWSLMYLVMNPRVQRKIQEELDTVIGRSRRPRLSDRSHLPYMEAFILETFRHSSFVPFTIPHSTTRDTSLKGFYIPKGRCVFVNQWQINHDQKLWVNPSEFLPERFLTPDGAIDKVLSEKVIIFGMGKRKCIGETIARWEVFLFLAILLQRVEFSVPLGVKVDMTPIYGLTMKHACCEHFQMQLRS
Summary of the method: (§1)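 Microsomal P450 (final 5 nM) in 0.1 M potassium phosphate pH 7.6 with MgCl2 at 37 °C. Substrate final 5 µM: ethoxyresorufin for 1A1/1B1, methoxyresorufin for 1A2. […] Ki was taken as the x-intercept of Dixon plots (1/v0 vs [I]). Mean ± SD of three independent experiments. Selectivity ratios are ratios of these Ki.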

Cytochrome P450 1A2 [2] = target: T2, Cytochrome P450 1A2 (Homo sapiens, UniProt P05177); test: Inhibition of human microsomal CYP1A2-dependent methoxyresorufin-O-demethylase activity by spectrofluorimetric analysis in presence of NADPH regenerating solution
T2 sequence (P05177 whole entry): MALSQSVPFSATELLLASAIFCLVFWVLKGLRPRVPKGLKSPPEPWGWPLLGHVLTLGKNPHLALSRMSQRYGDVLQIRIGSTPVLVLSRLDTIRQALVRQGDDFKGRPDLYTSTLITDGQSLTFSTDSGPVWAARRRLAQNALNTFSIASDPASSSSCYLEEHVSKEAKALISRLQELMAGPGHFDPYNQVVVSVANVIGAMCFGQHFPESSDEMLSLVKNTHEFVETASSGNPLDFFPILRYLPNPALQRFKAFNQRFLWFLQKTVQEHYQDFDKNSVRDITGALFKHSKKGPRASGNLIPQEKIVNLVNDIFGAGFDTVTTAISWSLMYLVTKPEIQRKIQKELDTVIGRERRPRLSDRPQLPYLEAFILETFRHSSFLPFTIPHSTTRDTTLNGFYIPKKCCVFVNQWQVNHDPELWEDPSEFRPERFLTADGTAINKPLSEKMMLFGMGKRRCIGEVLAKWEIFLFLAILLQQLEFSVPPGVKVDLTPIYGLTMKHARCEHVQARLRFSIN
Summary of the method: (§2)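 Microsomal P450 (final 5 nM) in 0.1 M potassium phosphate pH 7.6 with MgCl2 at 37 °C. Substrate final 5 µM: ethoxyresorufin for 1A1/1B1, methoxyresorufin for 1A2. Ki was taken as the x-intercept of Dixon plots (1/v0 vs [I]). Mean ± SD of three independent experiments. Selectivity ratios are ratios of these Ki.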

Homo sapiens [3] = organism: Homo sapiens; test: Selectivity ratio of Ki for human microsomal CYP1A1 to Ki for human microsomal CYP1A2; summary of the method: as §1
CYP1A2 [4] = target: T3, CYP1A2 (Homo sapiens, UniProt P05177); test: (§3) Time-dependent inhibition of human microsomal CYP1A2-dependent methoxyresorufin-O-demethylase activity by spectrofluorimetric analysis in presence of NADPH regenerating solution; conditions: human microsomal CYP1A2, probe methoxyresorufin (O-demethylation)
T3 sequence (P05177 whole entry): T2 sequence (P05177 whole entry)
Summary of the method: (§4)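 1A2 MROD run with NADPH at 0.0125, 0.025, 0.05 and 0.1 µM inhibitor, product monitored continuously over 6 min. Activity at different times came from first derivatives of product curves, expressed as % of control remaining. KI and limiting kinact were derived from the resulting linear plot.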

Cytochrome P450 1B1 [5] = target: T4, Cytochrome P450 1B1 (Homo sapiens, UniProt Q16678); test: Inhibition of human microsomal CYP1B1-dependent ethoxyresorufin-O-deethylase activity by spectrofluorimetric analysis in presence of NADPH regenerating solution; summary of the method: as §2
T4 sequence (Q16678 whole entry): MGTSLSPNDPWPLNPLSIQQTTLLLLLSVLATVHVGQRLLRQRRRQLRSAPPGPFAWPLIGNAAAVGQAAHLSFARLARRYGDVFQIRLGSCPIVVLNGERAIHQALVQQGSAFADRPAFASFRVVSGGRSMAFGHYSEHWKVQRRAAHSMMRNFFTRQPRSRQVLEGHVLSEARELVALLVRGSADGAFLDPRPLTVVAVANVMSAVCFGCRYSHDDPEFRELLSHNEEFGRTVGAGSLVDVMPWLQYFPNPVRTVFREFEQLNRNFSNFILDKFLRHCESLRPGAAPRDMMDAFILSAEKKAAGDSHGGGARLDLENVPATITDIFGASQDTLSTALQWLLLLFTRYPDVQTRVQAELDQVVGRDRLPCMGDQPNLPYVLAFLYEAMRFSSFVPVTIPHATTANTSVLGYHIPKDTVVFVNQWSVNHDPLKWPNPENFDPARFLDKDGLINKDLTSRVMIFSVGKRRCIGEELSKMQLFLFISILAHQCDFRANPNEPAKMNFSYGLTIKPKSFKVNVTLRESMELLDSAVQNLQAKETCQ

CYP1A2 [6] = target: T3, CYP1A2; test: Inhibition of human microsomal CYP1A2-dependent methoxyresorufin-O-demethylase activity at 10 nM preincubated for 5 mins followed by NADPH regenerating solution and substrate addition measured over 6 mins by spectrofluorimetric analysis relative to control; conditions: human microsomal CYP1A2, probe methoxyresorufin (O-demethylation)
Cytochrome P450 1A1 [7] = target: T1, Cytochrome P450 1A1; test: Inhibition of human microsomal CYP1A1-dependent ethoxyresorufin-O-deethylase activity at 10 nM measured over 6 mins by spectrofluorimetric analysis in absence of NADPH regenerating solution; conditions: 0.1 h, 0.01 µM
Summary of the method: (§5)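 Microsomal P450 in 0.1 M potassium phosphate pH 7.6 with MgCl2 and 10 nM inhibitor in DMSO, 2 mL final. Preincubated 5 min at 37 °C either with NADPH-regenerating solution, or without it, with NADPH then added at start. Reaction started with ethoxyresorufin (final 5 µM). Resorufin formation followed 6 min at 37 °C.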

Cytochrome P450 1A1 [8] = target: T1, Cytochrome P450 1A1; test: Inhibition of human microsomal CYP1A1-dependent ethoxyresorufin-O-deethylase activity at 10 nM preincubated for 5 mins followed by NADPH regenerating solution and substrate addition measured over 6 mins by spectrofluorimetric analysis; conditions: 0.1 h, 0.01 µM; summary of the method: as §5
Homo sapiens [9] = organism: Homo sapiens; test: Selectivity ratio of Ki for human microsomal CYP1B1 to Ki for human microsomal CYP1A2; summary of the method: as §1
Cytochrome P450 1B1 [10] = target: T4, Cytochrome P450 1B1; test: Inhibition of human microsomal CYP1B1-dependent ethoxyresorufin-O-deethylase activity at 10 nM measured over 6 mins by spectrofluorimetric analysis in absence of NADPH regenerating solution; conditions: 0.1 h, 0.01 µM; summary of the method: as §5
Cytochrome P450 1A2 [11] = target: T2, Cytochrome P450 1A2; test: Inhibition of human microsomal CYP1A2-dependent methoxyresorufin-O-demethylase activity at 10 nM measured over 6 mins by spectrofluorimetric analysis in absence of NADPH regenerating solution; conditions: 0.1 h, 0.01 µM
Cytochrome P450 1B1 [12] = target: T4, Cytochrome P450 1B1; test: Inhibition of human microsomal CYP1B1-dependent ethoxyresorufin-O-deethylase activity at 10 nM preincubated for 5 mins followed by NADPH regenerating solution and substrate addition measured over 6 mins by spectrofluorimetric analysis; conditions: 0.1 h, 0.01 µM; summary of the method: as §5
Cytochrome P450 1A2 [13] = target: T2, Cytochrome P450 1A2; test: as §3; summary of the method: as §4
Cytochrome P450 1A2 [14] = target: T2, Cytochrome P450 1A2; test: Inhibition of CYP1A2-dependent methoxyresorufin-O-demethylase activity in human HepG2 cells at 10^-5 M preincubated for 24 hrs followed by substrate addition measured at 10, 30, 60 mins by fluorescence assay; assay type: cell-based; conditions: hepg2, 1 h, 10 µM
Summary of the method: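 HepG2 cells (DMEM, 10% FBS) were plated at 2 × 10^5 per well overnight. They were exposed 24 h to compound (final 10^-4 to 10^-7 M) in DMSO, with βNF 10^-5 M as positive control. Cells were PBS-washed and given medium with 5 × 10^-6 M methoxyresorufin. Resorufin fluorescence (ex 535/em 585 nm) was read at 10, 30 and 60 min. Triplicate, three independent runs, unpaired t test versus DMSO.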

| Structure (SMILES) | Ki (Cytochrome P450 1A1 [1]) [µM] | Ki (Cytochrome P450 1A2 [2]) [µM] | Ratio Ki (Homo sapiens [3]) | Ki (Cytochrome P450 1B1 [5]) [µM] | Ratio Ki (Homo sapiens [9]) | TDI (Cytochrome P450 1A2 [13]) | other results |
| --- | --- | --- | --- | --- | --- | --- | --- |
| O=c1cc(-c2ccccc2)oc2c3c(ccc12)OCC=C3 | 0.27 |  |  |  |  |  |  |
| Cc1cc2c(cc(O)c3c(=O)cc(-c4ccccc4)oc32)o1 | 0.47 | 0.044 | 11 | 0.1 | 2.3 |  | kinact (CYP1A2 [4]): 0.00433 s⁻¹; inhibition at 0.1 h, 0.01 µM (CYP1A2 [6]): > 90%; inhibition (INH) (Cytochrome P450 1A1 [7]): Not Active; inhibition (INH) (Cytochrome P450 1A1 [8]): Not Active; inhibition (INH) (Cytochrome P450 1B1 [10]): Not Active; inhibition (INH) (Cytochrome P450 1A2 [11]): Active; inhibition (INH) (Cytochrome P450 1B1 [12]): Not Active |
| Cc1cc2c(ccc3c(-c4ccccc4)c(C)c(=O)oc32)o1 | 11.6 | 3.7 | 3.1 | 22.6 | 6.1 | Not Active |  |
| Cc1cc2c(ccc3c(C)cc(=O)oc32)o1 | 37.9 | 1.15 | 33 | 7.46 | 6.5 | Not Active |  |
| O=c1cc(-c2ccccc2)oc2c1ccc1ccccc12 [ALPHA-NAPHTHOFLAVONE] | 0.045 |  |  |  |  |  |  |
| Cc1cc(=O)oc2c3c(ccc12)OCC=C3 | 110 | 1.51 | 73 | 12 | 7.9 | Not Active |  |
| Cc1cc2c(ccc3c(-c4ccccc4)cc(=O)oc32)o1 | 12 | 5.02 | 2.4 | 4.62 | 0.9 | Not Active |  |
| O=c1cc(-c2ccccc2)c2ccc3c(c2o1)C=CCO3 | 25.2 | 1.29 | 20 | 5.04 | 3.9 | Not Active |  |
| Cc1c(-c2ccccc2)c2ccc3c(c2oc1=O)C=CCO3 | 18.4 | 1.72 | 11 | 21.2 | 12 | Not Active |  |
| O=c1cc(-c2ccccc2)oc2c3c(ccc12)OCO3 | 1.23 | 0.09 | 14 | 0.48 | 5.3 |  |  |
| Cc1cc2c(ccc3c(C(F)(F)F)cc(=O)oc32)o1 | 60.7 | 1.35 | 45 | 46.8 | 35 | Not Active |  |
| Cc1cc(=O)oc2c1ccc1ncccc12 | 101 | 14.2 | 7.1 | 46.6 | 3.3 | Not Active |  |
| Cc1nc2c([nH]1)c(=O)n(C)c(=O)n2Cc1ccco1 [FURAFYLLINE] | > 200 |  |  | > 200 |  |  |  |
| O=c1cc(-c2ccccc2)oc2ccc3ccccc3c12 [BETA-NAPHTHOFLAVONE] |  |  |  |  |  |  | inhibition (INH) (Cytochrome P450 1A2 [14]): Not Active |
| O=c1cc(-c2ccccc2)c2ccc3c(c2o1)OCO3 | > 200 | 3.55 |  |  |  | Not Active |  |
| O=c1cc(-c2ccccc2)oc2c1ccc1ncccc12 | 0.04 | 0.076 | 0.5 | 0.12 | 1.8 |  |  |
| O=c1cc(-c2ccccc2)oc2c3c(cc(O)c12)OCC=C3 | 0.11 |  |  | 0.0056 |  |  |  |
